This is an account of results in ChEMBL document CHEMBL1138987, “Development of cyclic gamma-MSH analogues with selective hMC3R agonist and hMC3R/hMC5R antagonist activities” (J Med Chem, 2006).

Molecules are shown by their SMILES. Some results are limits rather than exact numbers.

By IC50 is commonly meant the concentration that gives 50% inhibition. A lower IC50 goes with greater potency. What is called EC50 is the midpoint of the concentration-response curve.

The target of assay [1] is T1, Melanocyte-stimulating hormone receptor (Homo sapiens, UniProt Q01726). In words: Inhibitory activity against hMC1R transfected in HEK293 cells. Format: cell-based. The gist of the method:
(§1)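 Competition binding on whole HEK293 cells stably expressing the human receptor, seeded 48 h prior. Binding buffer was MEM, 25 mM HEPES pH 7.4, 0.2% BSA, 1,10-phenanthroline, leupeptin and bacitracin. Cells washed and lysed, then gamma counted. IC50 from nonlinear least-squares fit; mean of two experiments in triplicate.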
Target sequence in this assay (Q01726 whole entry): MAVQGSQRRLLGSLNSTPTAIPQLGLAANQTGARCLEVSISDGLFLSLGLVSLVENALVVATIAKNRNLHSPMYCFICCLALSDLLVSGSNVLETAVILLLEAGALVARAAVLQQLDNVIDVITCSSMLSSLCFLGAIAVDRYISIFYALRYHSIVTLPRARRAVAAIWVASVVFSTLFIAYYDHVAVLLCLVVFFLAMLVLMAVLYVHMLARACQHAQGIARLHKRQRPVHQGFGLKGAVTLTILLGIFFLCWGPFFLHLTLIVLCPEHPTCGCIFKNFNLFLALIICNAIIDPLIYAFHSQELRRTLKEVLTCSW

Assay [2] deals with T2, Melanocortin receptor 3 (Homo sapiens, UniProt P41968). Kind of assay: Inhibitory activity against hMC3R transfected in HEK293 cells. It counts as cell-based. The gist of the method: as §1
Assay [3] deals with T3, Melanocortin receptor 4 (Homo sapiens, UniProt P32245). Kind of assay: Inhibitory activity against hMC4R transfected in HEK293 cells. It counts as cell-based. The gist of the method:
as §1

Assay [4] has as its target T4, Melanocortin receptor 5 (Homo sapiens, UniProt P33032). In words: Inhibitory activity against hMC5R transfected in HEK293 cells. It counts as cell-based. The gist of the method:
as §1

Assay [5] concerns the target T1, Melanocyte-stimulating hormone receptor. Kind of assay: Activity against hMC1R transfected in HEK293 cells by intracellular cAMP accumulation. It counts as functional, cell-based. The method, boiled down:
(§2)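 HEK293 cells stably transfected with human receptor, grown to confluence in MEM with 10% FBS, seeded 48 h before assay. Cells preincubated 1 min at 37 °C in EBSS with IBMX (0.5 mM stock). Peptide added (10^-10 to 10^-5 M), 3 min at 37 °C. Stopped with ice-cold Tris/EDTA, boiled, cAMP measured by competitive binding kit. EC50 from nonlinear least-squares fit; mean of two experiments in triplicate.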

For assay [6], the target named is T2, Melanocortin receptor 3. Kind of assay: Activity against hMC3R transfected in HEK293 cells by intracellular cAMP accumulation. It counts as functional, cell-based. The method, boiled down: as §2
In general terms: cAMP levels reflect the balance of adenylyl cyclase and phosphodiesterase activity.

Assay [7] has as its target T3, Melanocortin receptor 4. Kind of assay: Activity against hMC4R transfected in HEK293 cells by intracellular cAMP accumulation. It counts as functional, cell-based. The method, boiled down: as §2
Assay [8] has as its target T4, Melanocortin receptor 5. In words: Activity against hMC5R transfected in HEK293 cells by intracellular cAMP accumulation. It counts as functional, cell-based. The gist of the method: as §2

T2 sequence (P41968 whole entry): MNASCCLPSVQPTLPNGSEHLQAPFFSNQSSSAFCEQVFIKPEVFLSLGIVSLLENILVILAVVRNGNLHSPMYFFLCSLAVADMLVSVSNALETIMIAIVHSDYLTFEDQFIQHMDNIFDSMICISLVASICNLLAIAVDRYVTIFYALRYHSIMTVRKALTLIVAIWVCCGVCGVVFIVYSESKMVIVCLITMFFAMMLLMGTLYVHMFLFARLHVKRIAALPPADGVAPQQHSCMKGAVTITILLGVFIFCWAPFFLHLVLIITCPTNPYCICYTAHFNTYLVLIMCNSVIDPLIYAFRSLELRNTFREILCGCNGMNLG
T4 sequence (P33032 whole entry): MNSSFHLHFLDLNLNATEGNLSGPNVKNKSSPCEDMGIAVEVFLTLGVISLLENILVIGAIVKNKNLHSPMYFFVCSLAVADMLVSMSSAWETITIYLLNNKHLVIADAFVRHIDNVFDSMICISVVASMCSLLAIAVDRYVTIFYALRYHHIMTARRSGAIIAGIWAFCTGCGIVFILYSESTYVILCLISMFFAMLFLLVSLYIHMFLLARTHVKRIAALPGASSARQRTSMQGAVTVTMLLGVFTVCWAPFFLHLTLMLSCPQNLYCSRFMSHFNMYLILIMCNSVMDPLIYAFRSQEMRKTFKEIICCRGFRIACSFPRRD
T3 sequence (P32245 whole entry): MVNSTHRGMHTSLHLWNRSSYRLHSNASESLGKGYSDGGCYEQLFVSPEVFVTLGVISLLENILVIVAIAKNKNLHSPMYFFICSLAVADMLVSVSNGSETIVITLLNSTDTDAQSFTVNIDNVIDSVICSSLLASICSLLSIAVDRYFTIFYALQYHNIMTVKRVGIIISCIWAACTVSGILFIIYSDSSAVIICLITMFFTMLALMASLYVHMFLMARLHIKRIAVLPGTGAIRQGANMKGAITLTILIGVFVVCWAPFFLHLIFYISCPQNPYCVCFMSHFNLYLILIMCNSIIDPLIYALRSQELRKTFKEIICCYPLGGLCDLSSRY

On to `CCCC[C@@H]1NC(=O)CC[C@@H](C(N)=O)NC(=O)[C@H](Cc2c[nH]c3ccccc23)NC(=O)[C@H](CCCN=C(N)N)NC(=O)[C@@H](Cc2ccc3ccccc3c2)NC(=O)[C@@H]2CCCN2C1=O`, for which the IC50 was greater than 10000 nM in assay [1], 13 nM on Melanocortin receptor 3 [2], 1000 nM at Melanocortin receptor 4 [3] and 10 nM at Melanocortin receptor 5 [4]. In addition, the %max (in assay [5]; at Melanocortin receptor 3 [6]; on Melanocortin receptor 4 [7]; on Melanocortin receptor 5 [8]) was 0% each time. In addition, the EC50 (in assay [5]; on Melanocortin receptor 3 [6]; on Melanocortin receptor 4 [7]; on Melanocortin receptor 5 [8]) was greater than 10000 nM in each case.

Take `CCCC[C@@H]1NC(=O)CC[C@@H](C(N)=O)NC(=O)[C@H](Cc2c[nH]c3ccccc23)NC(=O)[C@H](CCCN=C(N)N)NC(=O)[C@@H](Cc2ccccc2)NC(=O)[C@@H](CCC(=O)O)NC1=O`: the %max was 0% in assay [5], 54% at Melanocortin receptor 3 [6], 0% at Melanocortin receptor 4 [7] and 0% on Melanocortin receptor 5 [8].

Take `CCCC[C@@H]1NC(=O)CC[C@@H](C(N)=O)NC(=O)[C@H](Cc2c[nH]c3ccccc23)NC(=O)[C@H](CCCN=C(N)N)NC(=O)[C@@H](Cc2ccc3ccccc3c2)NC(=O)[C@H](CCCC)NC1=O`: the IC50 in assay [1] was found to be 3000 nM; at Melanocortin receptor 3 [2], 6 nM; against Melanocortin receptor 4 [3] it was 16 nM; at Melanocortin receptor 5 [4], 3.8 nM. The %max in assay [5] was found to be 0%; on Melanocortin receptor 3 [6], 0%; at Melanocortin receptor 4 [7], 31%; at Melanocortin receptor 5 [8], 10%. Also, the EC50 in assay [5] is greater than 1000 nM; at Melanocortin receptor 3 [6], greater than 10000 nM; on Melanocortin receptor 4 [7], 340 nM; at Melanocortin receptor 5 [8], 200 nM.

Turning to `CCCC[C@@H]1NC(=O)CC[C@@H](C(N)=O)NC(=O)[C@H](Cc2c[nH]c3ccccc23)NC(=O)[C@H](CCCN=C(N)N)NC(=O)[C@@H](Cc2ccccc2)NC(=O)[C@H](CCC(=O)O)NC1=O`, the IC50 in assay [1] was greater than 10000 nM; at Melanocortin receptor 3 [2], 1200 nM; against Melanocortin receptor 4 [3], greater than 10000 nM; against Melanocortin receptor 5 [4] it was 3060 nM. Also, the concentration for a half-maximal effect (EC50) in assay [5] is greater than 10000 nM; at Melanocortin receptor 3 [6], 4300 nM; on Melanocortin receptor 4 [7], greater than 10000 nM; at Melanocortin receptor 5 [8] it was greater than 10000 nM.

Regarding `CCCC[C@@H]1NC(=O)CC[C@@H](C(N)=O)NC(=O)[C@H](Cc2c[nH]c3ccccc23)NC(=O)[C@H](CCCN=C(N)N)NC(=O)[C@@H](Cc2ccccc2)NC(=O)[C@H](Cc2c[nH]cn2)NC1=O`, the IC50 in assay [1] was greater than 10000 nM; against Melanocortin receptor 3 [2] it was 560 nM; against Melanocortin receptor 4 [3], 170 nM; against Melanocortin receptor 5 [4] it was 100 nM. Further, the %max in assay [5] turned out to be 0%; at Melanocortin receptor 3 [6], 147%; on Melanocortin receptor 4 [7], 48%; on Melanocortin receptor 5 [8], 0%. For the same molecule, the EC50 in assay [5] is greater than 10000 nM; at Melanocortin receptor 3 [6], 37 nM; at Melanocortin receptor 4 [7], 2000 nM; on Melanocortin receptor 5 [8] it was greater than 10000 nM.

Take `CCCC[C@@H]1NC(=O)CC[C@@H](C(N)=O)NC(=O)[C@H](Cc2c[nH]c3ccccc23)NC(=O)[C@H](CCCN=C(N)N)NC(=O)[C@@H](Cc2ccc3ccccc3c2)NC(=O)[C@H](Cc2c[nH]cn2)NC1=O`: the %max (in assay [5]; at Melanocortin receptor 3 [6]; at Melanocortin receptor 4 [7]; on Melanocortin receptor 5 [8]) was 0% each time.

Regarding `CCCC[C@@H]1NC(=O)CC[C@@H](C(N)=O)NC(=O)[C@H](Cc2c[nH]c3ccccc23)NC(=O)[C@H](CCCN=C(N)N)NC(=O)[C@@H](Cc2ccc3ccccc3c2)NC(=O)[C@@H](CC(=O)O)NC1=O`, the %max (in assay [5]; on Melanocortin receptor 3 [6]; at Melanocortin receptor 4 [7]; on Melanocortin receptor 5 [8]) was 0% in each case.

Take `CCCC[C@@H]1NC(=O)CC[C@@H](C(N)=O)NC(=O)[C@H](Cc2c[nH]c3ccccc23)NC(=O)[C@H](CCCN=C(N)N)NC(=O)[C@@H](Cc2ccccc2)NC(=O)[C@H](C(C)C)NC1=O`: the IC50 in assay [1] is greater than 10000 nM; at Melanocortin receptor 3 [2] it was 600 nM; against Melanocortin receptor 4 [3], 2500 nM; at Melanocortin receptor 5 [4] it was 110 nM. The %max in assay [5] is 0%; at Melanocortin receptor 3 [6], 108%; at Melanocortin receptor 4 [7] it was 25%; on Melanocortin receptor 5 [8], 75%. Besides, the EC50 in assay [5] is greater than 10000 nM; at Melanocortin receptor 3 [6], 27 nM; at Melanocortin receptor 4 [7], 3000 nM; at Melanocortin receptor 5 [8], 180 nM.

For the molecule `CCCC[C@@H]1NC(=O)CC[C@@H](C(N)=O)NC(=O)[C@H](Cc2c[nH]c3ccccc23)NC(=O)[C@H](CCCN=C(N)N)NC(=O)[C@@H](Cc2ccccc2)NC(=O)[C@@H](CCC(N)=O)NC1=O`, the %max in assay [5] is 20%; at Melanocortin receptor 3 [6], 60%; on Melanocortin receptor 4 [7] it was 0%; at Melanocortin receptor 5 [8], 8%.

`CCCC[C@@H]1NC(=O)CC[C@@H](C(N)=O)NC(=O)[C@H](Cc2c[nH]c3ccccc23)NC(=O)[C@H](CCCN=C(N)N)NC(=O)[C@@H](Cc2ccccc2)NC(=O)[C@@H](CCCN=C(N)N)NC1=O`: the %max in assay [5] came out at 0%; on Melanocortin receptor 3 [6], 112%; on Melanocortin receptor 4 [7] it was 63%; on Melanocortin receptor 5 [8], 0%.

Turning to `CCCC[C@@H]1NC(=O)CC[C@@H](C(N)=O)NC(=O)[C@H](Cc2c[nH]c3ccccc23)NC(=O)[C@H](CCCN=C(N)N)NC(=O)[C@@H](Cc2ccccc2)NC(=O)[C@H](CCCN=C(N)N)NC1=O`, the IC50 in assay [1] came out at 1400 nM; against Melanocortin receptor 3 [2] it was 140 nM; against Melanocortin receptor 4 [3], 270 nM; against Melanocortin receptor 5 [4], 68 nM. In addition, the concentration giving a half-maximal response (EC50) was greater than 10000 nM in assay [5], 1.2 nM at Melanocortin receptor 3 [6], 174 nM at Melanocortin receptor 4 [7] and greater than 10000 nM on Melanocortin receptor 5 [8].

Turning to `CCCC[C@@H]1NC(=O)CC[C@@H](C(N)=O)NC(=O)[C@H](Cc2c[nH]c3ccccc23)NC(=O)[C@H](CCCN=C(N)N)NC(=O)[C@@H](Cc2ccccc2)NC(=O)[C@H]2CCCN2C1=O`, the %max in assay [5] worked out at 0%; on Melanocortin receptor 3 [6], 0%; at Melanocortin receptor 4 [7] it was 0%; on Melanocortin receptor 5 [8], 10%.

For `CCCC[C@@H]1NC(=O)CC[C@@H](C(N)=O)NC(=O)[C@H](Cc2c[nH]c3ccccc23)NC(=O)[C@H](CCCN=C(N)N)NC(=O)[C@@H](Cc2ccccc2)NC(=O)[C@H](CCC(N)=O)NC1=O`, the IC50 in assay [1] is 1000 nM; at Melanocortin receptor 3 [2], 270 nM; against Melanocortin receptor 4 [3], greater than 10000 nM; against Melanocortin receptor 5 [4], 500 nM. The concentration giving a half-maximal response (EC50) was 1000 nM in assay [5], 1700 nM on Melanocortin receptor 3 [6], greater than 10000 nM on Melanocortin receptor 4 [7] and 300 nM at Melanocortin receptor 5 [8].

Turning to `CCCC[C@@H]1NC(=O)CC[C@@H](C(N)=O)NC(=O)[C@H](Cc2c[nH]c3ccccc23)NC(=O)[C@H](CCCN=C(N)N)NC(=O)[C@@H](Cc2ccccc2)NC(=O)[C@H](CC(=O)O)NC1=O`, the half-maximal inhibitory concentration (IC50) is greater than 10000 nM in assay [1], greater than 10000 nM on Melanocortin receptor 3 [2], 150 nM at Melanocortin receptor 4 [3] and greater than 10000 nM against Melanocortin receptor 5 [4]. The %max (in assay [5]; on Melanocortin receptor 3 [6]; on Melanocortin receptor 4 [7]; on Melanocortin receptor 5 [8]) was 0% each time. For the same molecule, the EC50 (in assay [5]; at Melanocortin receptor 3 [6]; on Melanocortin receptor 4 [7]; at Melanocortin receptor 5 [8]) was greater than 10000 nM each time.

`CCCC[C@@H]1NC(=O)CC[C@@H](C(N)=O)NC(=O)[C@H](Cc2c[nH]c3ccccc23)NC(=O)[C@H](CCCN=C(N)N)NC(=O)[C@@H](Cc2ccc3ccccc3c2)NC(=O)[C@@H](CCCN=C(N)N)NC1=O`: the %max came to 0% in assay [5], 0% at Melanocortin receptor 3 [6], 10% on Melanocortin receptor 4 [7] and 0% on Melanocortin receptor 5 [8].
